From ChEMBL document CHEMBL4002590, “Design and Synthesis of a Pan-Janus Kinase Inhibitor Clinical Candidate (PF-06263276) Suitable for Inhaled and Topical Delivery for the Treatment of Inflammatory Diseases of the Lungs and Skin” (J Med Chem, 2017)
The source made the active and inactive calls. No cut-off for these calls is given here.

Assays:
[1] = target: Non-receptor tyrosine-protein kinase TYK2 (Homo sapiens, UniProt P29597); experiment: Inhibition of Tyk2 (unknown origin) using peptide substrate preincubated for 60 mins followed by substrate addition and measured after 60 mins by microfluidic assay
Outline: (§1)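 Caliper microfluidic assay of peptide-substrate phosphorylation by the relevant JAK enzyme, run at 1 mM ATP; IC50 values are geometric means of at least three determinations.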

[2] = target: Tyrosine-protein kinase JAK1 (Homo sapiens, UniProt P23458); experiment: Inhibition of GST tagged human recombinant JAK1 catalytic domain expressed in baculovirus using peptide substrate preincubated for 60 mins followed by substrate addition and measured after 60 mins by microfluidic assay
Janus Kinase (JAK) [3] = target: T1, Janus Kinase (JAK) (Homo sapiens, UniProt P52333+P23458+O60674+P29597); experiment: Inhibition of JAK in human PBMC assessed as reduction in human recombinant IL-2/mouse anti-human CD3 stimulated IFNgamma production preincubated for 1 hr followed by IL2/CD3 stimulation measured after 18 hrs by ELISA
Outline: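 Primary PBMCs stimulated with IL-2; inhibition of IFNγ release measured. IC50 values are geometric means of at least three determinations.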

Liver = experiment: Metabolic stability in human liver microsomes assessed per mg protein; format: ADME, microsome
Outline: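 Metabolic stability measured as turnover in human liver microsomes.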

[4] = target: T2, Tyrosine-protein kinase JAK3 (Homo sapiens, UniProt P52333); experiment: Inhibition of GST tagged human recombinant JAK3 catalytic domain expressed in baculovirus using peptide substrate preincubated for 60 mins followed by substrate addition and measured after 60 mins by microfluidic assay; outline: as §1
T2 sequence (P52333 whole entry): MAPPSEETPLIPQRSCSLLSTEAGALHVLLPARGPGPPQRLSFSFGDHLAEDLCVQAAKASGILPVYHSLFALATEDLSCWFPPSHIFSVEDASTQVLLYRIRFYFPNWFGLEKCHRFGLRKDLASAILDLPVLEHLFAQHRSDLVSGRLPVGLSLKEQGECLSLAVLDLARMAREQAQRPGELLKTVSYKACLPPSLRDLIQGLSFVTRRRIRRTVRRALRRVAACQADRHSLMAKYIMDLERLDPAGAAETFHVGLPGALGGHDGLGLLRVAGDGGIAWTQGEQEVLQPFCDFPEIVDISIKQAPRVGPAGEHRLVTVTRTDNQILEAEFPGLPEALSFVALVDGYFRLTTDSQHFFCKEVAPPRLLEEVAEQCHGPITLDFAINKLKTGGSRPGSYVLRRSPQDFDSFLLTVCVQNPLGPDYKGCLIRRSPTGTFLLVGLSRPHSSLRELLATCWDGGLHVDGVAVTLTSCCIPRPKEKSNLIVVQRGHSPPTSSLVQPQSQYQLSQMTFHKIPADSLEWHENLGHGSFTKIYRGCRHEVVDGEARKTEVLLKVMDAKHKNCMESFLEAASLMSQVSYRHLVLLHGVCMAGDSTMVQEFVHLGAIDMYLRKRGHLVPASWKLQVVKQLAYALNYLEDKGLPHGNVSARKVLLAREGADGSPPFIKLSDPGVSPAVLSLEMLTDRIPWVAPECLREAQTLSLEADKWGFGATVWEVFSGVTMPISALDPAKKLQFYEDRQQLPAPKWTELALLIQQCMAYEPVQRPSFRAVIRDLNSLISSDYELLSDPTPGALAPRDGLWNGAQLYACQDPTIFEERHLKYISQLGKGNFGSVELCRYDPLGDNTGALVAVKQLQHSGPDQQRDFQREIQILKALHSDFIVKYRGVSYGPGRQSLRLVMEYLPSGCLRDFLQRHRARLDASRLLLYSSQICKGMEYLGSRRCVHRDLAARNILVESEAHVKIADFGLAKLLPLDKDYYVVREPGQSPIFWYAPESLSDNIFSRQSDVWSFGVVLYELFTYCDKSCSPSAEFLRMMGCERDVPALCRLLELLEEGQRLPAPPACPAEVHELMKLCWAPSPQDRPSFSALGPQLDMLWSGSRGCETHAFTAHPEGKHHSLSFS

[5] = target: Tyrosine-protein kinase JAK2 (Homo sapiens, UniProt O60674); experiment: Inhibition of GST tagged human recombinant JAK2 catalytic domain expressed in baculovirus using peptide substrate preincubated for 60 mins followed by substrate addition and measured after 60 mins by microfluidic assay; outline: as §1
[6] = Drug metabolism in human liver microsomes assessed as UGT-mediated compound glucuronidation per mg protein in presence of microsomal activator Brij58 and cofactor UDPGA; format: ADME
Outline: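 Human liver microsomes supplemented with the activator Brij58 and cofactor UDPGA, NADPH omitted, to measure phase II glucuronidation turnover.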

[7] = Thermodynamic solubility of the compound in pH 7.4 water buffer using crystalline solid sample; format: physicochemical; conditions: read-out: Therm_solubility
Outline: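 Thermodynamic solubility measured from crystalline solid in water buffered at pH 7.4.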

Janus Kinase (JAK) [8] = target: T1, Janus Kinase (JAK)
Homo sapiens [9] = species on record: Homo sapiens; experiment: Selectivity ratio of IC50 for GST tagged human recombinant JAK3 catalytic domain expressed in baculovirus to IC50 for GST tagged human recombinant JAK1 catalytic domain expressed in baculovirus
Outline: (§2)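 Both IC50s come from the same microfluidic mobility-shift (Caliper) assay with 1 mM ATP. The read-out is inhibition of phosphorylation of a peptide substrate by JAK1, JAK2 or JAK3. Each IC50 is a geometric mean of at least three determinations.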

Homo sapiens [10] = species on record: Homo sapiens; experiment: Selectivity ratio of IC50 for GST tagged human recombinant JAK2 catalytic domain expressed in baculovirus to IC50 for GST tagged human recombinant JAK1 catalytic domain expressed in baculovirus; outline: as §2
[11] = target: Mitogen-activated protein kinase kinase kinase kinase 4 (Homo sapiens) (UniProt O95819); experiment: Inhibition of MAP4K4 (unknown origin) at 1 uM relative to control
[12] = target: T3, Tyrosine-protein kinase JAK3 (Homo sapiens) (UniProt P52333); experiment: Inhibition of GST tagged human recombinant JAK3 catalytic domain expressed in baculovirus assessed as offset rate by dilution recovery based microfluidic mobility shift assay
T3 sequence (whole entry): T2 sequence (P52333 whole entry)
Outline: (§3)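 JAK3 inhibition kinetics measured by continuous dilution-recovery in a microfluidic mobility shift format; offset rate (min−1) converted to a recovery T1/2.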

[13] = Aqueous solubility of the compound; format: physicochemical; conditions: buffer
Janus Kinase (JAK) [14] = target: T1, Janus Kinase (JAK); remark: listed apart in the source
[15] = target: T3, Tyrosine-protein kinase JAK3 (Homo sapiens); experiment: Inhibition of GST tagged human recombinant JAK3 catalytic domain expressed in baculovirus assessed as time taken for inhibition to reverse by 50% by dilution recovery based microfluidic mobility shift assay; outline: as §3
Janus Kinase (JAK) [16] = target: T1, Janus Kinase (JAK); experiment: Inhibition of JAK in human PBMC assessed as reduction in human recombinant IL-2/ mouse anti-human CD3 stimulated STAT5 phosphorylation at tyrosine residue at 10-fold IC50 preincubated for 1 hr followed by compound washout and subsequent IL2/CD3 stimulation measured after 30 mins by immunofluorescence assay
Outline: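 PBMC wash-out format: cells exposed to compound for 1 h at 10-fold IC50, washed extensively, then pSTAT5 response to IL-2 stimulation followed over time to give a recovery T1/2.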

Janus Kinase (JAK) [17] = target: T1, Janus Kinase (JAK); experiment: Inhibition of JAK in human PBMC assessed as reduction in human recombinant IL-2/ mouse anti-human CD3 stimulated STAT5 phosphorylation at tyrosine residue preincubated for 1 hr followed by IL2/CD3 stimulation after 30 mins by immunofluorescence assay

Sequence of Tyrosine-protein kinase JAK2 (O60674 whole entry, the tested form may be a part): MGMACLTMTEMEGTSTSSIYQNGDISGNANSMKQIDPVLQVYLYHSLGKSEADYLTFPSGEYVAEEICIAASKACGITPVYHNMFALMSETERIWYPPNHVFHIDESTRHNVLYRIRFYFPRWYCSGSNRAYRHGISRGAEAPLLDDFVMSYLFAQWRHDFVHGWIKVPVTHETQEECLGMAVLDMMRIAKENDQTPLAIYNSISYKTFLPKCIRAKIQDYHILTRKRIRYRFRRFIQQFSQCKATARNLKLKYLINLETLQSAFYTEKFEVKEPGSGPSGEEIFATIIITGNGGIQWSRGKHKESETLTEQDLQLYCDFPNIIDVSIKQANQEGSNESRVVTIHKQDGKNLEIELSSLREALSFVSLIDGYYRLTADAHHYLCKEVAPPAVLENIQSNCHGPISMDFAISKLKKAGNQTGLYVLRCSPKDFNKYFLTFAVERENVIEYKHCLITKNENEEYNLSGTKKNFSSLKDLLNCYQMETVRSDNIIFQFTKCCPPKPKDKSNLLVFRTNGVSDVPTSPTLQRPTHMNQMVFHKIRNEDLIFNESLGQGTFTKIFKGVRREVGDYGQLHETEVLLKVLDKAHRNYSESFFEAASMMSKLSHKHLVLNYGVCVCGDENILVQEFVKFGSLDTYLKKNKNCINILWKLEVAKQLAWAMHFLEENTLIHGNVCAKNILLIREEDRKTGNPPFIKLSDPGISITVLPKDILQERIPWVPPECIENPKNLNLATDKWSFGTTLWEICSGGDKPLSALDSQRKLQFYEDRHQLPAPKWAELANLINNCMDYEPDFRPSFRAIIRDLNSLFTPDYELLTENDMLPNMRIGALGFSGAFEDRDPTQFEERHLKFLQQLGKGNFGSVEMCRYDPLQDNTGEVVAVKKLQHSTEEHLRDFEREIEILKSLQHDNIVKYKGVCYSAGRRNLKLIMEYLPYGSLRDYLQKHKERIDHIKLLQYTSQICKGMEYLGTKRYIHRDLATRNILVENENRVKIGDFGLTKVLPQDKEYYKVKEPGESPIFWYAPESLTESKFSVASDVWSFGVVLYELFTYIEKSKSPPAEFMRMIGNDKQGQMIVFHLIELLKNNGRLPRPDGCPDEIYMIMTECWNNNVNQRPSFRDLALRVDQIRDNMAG
T1 sequence (O60674 whole entry, looked up, one chain of several): as the sequence (O60674 whole entry, the tested form may be a part) above
T1 sequence (P23458 whole entry, looked up, one chain of several): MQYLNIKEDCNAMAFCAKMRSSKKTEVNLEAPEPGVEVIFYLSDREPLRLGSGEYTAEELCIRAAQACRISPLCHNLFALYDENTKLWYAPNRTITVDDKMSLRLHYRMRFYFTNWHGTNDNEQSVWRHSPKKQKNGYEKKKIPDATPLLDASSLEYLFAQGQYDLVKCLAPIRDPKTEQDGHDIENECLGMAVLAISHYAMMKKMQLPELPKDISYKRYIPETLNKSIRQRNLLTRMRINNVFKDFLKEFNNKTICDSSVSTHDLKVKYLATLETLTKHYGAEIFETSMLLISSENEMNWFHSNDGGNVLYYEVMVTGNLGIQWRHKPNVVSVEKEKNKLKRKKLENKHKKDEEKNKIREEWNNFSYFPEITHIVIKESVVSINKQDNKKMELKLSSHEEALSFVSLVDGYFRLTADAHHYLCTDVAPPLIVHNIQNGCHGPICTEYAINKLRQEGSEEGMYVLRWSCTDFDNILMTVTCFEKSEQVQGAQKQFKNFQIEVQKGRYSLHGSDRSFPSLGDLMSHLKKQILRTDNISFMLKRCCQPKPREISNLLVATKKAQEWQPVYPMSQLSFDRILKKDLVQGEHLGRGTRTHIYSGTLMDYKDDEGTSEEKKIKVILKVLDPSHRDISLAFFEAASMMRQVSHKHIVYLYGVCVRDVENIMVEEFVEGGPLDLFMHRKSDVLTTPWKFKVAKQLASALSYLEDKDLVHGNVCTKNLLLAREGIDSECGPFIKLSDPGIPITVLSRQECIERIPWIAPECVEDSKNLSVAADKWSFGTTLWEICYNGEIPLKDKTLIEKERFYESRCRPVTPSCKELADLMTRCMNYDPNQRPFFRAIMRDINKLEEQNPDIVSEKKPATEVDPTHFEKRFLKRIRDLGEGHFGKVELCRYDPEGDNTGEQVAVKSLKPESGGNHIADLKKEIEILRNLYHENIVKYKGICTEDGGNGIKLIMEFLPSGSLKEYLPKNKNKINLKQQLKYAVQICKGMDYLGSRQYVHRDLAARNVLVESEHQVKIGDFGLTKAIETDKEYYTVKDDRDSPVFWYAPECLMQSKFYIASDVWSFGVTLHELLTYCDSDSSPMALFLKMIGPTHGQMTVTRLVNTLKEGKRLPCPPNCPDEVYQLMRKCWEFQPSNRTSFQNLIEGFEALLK
T1 sequence (P29597 whole entry, looked up, one chain of several): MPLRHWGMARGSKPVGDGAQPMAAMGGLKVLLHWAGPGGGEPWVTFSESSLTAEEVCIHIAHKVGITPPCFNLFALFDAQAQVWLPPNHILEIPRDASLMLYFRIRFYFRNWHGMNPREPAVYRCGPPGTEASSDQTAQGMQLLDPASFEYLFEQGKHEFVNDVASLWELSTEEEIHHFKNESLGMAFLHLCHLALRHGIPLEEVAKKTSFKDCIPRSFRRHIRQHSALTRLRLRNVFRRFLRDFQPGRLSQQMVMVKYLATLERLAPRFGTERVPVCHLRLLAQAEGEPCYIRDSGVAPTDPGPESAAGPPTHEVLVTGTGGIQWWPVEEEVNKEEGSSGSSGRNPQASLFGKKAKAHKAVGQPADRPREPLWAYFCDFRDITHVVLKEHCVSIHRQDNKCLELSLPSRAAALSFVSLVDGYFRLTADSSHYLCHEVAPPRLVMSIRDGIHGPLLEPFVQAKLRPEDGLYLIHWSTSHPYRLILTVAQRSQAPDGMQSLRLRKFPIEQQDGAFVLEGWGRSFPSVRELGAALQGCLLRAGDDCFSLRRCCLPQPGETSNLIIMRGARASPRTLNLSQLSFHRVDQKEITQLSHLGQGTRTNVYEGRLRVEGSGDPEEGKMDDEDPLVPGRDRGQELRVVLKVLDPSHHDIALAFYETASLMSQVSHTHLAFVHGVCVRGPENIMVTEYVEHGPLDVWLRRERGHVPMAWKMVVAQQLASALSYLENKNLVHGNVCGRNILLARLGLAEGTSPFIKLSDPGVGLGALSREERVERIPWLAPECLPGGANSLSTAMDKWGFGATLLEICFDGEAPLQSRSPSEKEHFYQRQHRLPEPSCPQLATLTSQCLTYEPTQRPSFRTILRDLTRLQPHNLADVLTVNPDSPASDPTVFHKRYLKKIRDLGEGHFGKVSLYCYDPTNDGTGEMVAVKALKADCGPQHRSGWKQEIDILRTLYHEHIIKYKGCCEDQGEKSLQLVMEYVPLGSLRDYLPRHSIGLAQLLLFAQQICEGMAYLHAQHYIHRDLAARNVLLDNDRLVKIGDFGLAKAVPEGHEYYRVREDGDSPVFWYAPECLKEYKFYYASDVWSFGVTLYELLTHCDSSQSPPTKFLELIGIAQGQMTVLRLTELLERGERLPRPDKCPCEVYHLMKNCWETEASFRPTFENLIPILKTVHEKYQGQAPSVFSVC
Sequence of Tyrosine-protein kinase JAK1 (P23458 whole entry, the tested form may be a part): as the sequence (P23458 whole entry, looked up, one chain of several) above
Sequence of Non-receptor tyrosine-protein kinase TYK2 (P29597 whole entry): as the sequence (P29597 whole entry, looked up, one chain of several) above
Sequence of Mitogen-activated protein kinase kinase kinase kinase 4 (Homo sapiens) (O95819 2-1239 limits assumed): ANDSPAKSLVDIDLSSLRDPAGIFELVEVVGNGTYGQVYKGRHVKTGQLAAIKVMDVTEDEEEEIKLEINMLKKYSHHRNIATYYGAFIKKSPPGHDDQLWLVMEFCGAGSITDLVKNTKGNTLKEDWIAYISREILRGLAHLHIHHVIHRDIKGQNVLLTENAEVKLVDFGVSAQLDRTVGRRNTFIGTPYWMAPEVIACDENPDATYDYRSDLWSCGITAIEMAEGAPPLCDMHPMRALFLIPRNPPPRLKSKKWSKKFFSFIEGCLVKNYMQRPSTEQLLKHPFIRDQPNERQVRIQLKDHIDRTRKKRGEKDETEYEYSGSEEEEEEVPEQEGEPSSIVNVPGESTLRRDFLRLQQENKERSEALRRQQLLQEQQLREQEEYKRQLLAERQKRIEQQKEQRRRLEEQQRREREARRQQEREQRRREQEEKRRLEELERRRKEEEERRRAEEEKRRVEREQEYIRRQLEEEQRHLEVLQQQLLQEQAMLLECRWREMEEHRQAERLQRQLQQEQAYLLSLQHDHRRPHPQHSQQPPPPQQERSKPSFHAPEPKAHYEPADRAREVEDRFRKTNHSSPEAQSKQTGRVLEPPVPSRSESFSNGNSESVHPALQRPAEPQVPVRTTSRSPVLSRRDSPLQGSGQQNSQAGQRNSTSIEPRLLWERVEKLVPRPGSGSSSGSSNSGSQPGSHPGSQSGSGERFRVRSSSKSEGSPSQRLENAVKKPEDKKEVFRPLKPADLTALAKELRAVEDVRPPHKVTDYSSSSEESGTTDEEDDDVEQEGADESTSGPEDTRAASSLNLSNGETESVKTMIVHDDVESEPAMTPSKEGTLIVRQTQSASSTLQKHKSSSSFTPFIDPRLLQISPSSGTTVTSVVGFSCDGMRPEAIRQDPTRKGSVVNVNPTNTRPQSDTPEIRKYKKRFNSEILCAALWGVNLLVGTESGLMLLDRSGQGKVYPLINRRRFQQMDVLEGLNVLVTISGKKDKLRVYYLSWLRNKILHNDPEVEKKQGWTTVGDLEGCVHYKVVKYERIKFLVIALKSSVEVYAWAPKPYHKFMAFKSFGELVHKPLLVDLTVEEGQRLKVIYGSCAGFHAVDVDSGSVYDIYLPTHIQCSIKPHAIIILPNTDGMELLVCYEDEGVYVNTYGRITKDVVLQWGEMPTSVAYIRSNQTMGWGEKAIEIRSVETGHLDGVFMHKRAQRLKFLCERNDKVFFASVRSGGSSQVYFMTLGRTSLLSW

Row | IC50 [1] [nM] | IC50 [2] [nM] | IC50 (Janus Kinase (JAK) [3]) [nM] | Stability (Liver) [µL/min] | IC50 [4] [nM] | IC50 [5] [nM] | Drug metabolism [6] [µL/min] | solubility thermodynamic [7] | T1/2 (Janus Kinase (JAK) [8]) [h] | Ratio IC50 (Homo sapiens [9]) | Ratio IC50 (Homo sapiens [10]) | inhibition [11] [%] | K [12] [min⁻¹] | solubility [13] | TDI (Janus Kinase (JAK) [14]) | T1/2 [15] [h] | inhibition (Janus Kinase (JAK) [16]) | IC50 (Janus Kinase (JAK) [17]) [nM] | SMILES
1 | 25.1 | 1.3 | 39.1 | 18 | 1.3 | 5.6 | 7.3 |  |  |  |  |  |  |  |  |  |  |  | CCc1cc(O)ccc1-c1ccc2c(-c3nc4c([nH]3)CN(S(C)(=O)=O)CC4)n[nH]c2c1
2 | 22.7 | 0.5 | 4.5 | 42 | 7.1 | 3.3 | 5.5 | 10 to 20 µM |  |  |  |  |  |  |  |  |  |  | CCc1cc(O)ccc1-c1ccc2c(-c3nc4c([nH]3)CN(C(C)=O)CC4)n[nH]c2c1
3 | 54.5 | 1.7 | 19.1 |  | 4.3 | 4.2 |  | 15 µM |  |  |  |  |  |  |  |  |  |  | CCc1cc(O)ccc1-c1ccc2c(C(N)=O)n[nH]c2c1
4 | 437 | 9.7 | 75.4 |  | 166 | 17.3 |  |  |  |  |  |  |  |  |  |  |  |  | CCCc1cc(O)ccc1-c1ccc2c(-c3nc4ccccc4[nH]3)n[nH]c2c1
5 | 15.3 | 0.8 | 47.9 |  | 16.7 | 7.9 | > 360 |  | 3.5 |  |  |  |  |  |  |  |  |  | CCc1cc(O)c(F)cc1-c1ccc2c(-c3nc4ccccc4[nH]3)n[nH]c2c1
6 | 291 | 68.6 | 572.7 |  | 493 | 101 |  |  |  |  |  |  |  |  |  |  |  |  | Oc1cccc(-c2ccc3c(-c4nc5ccccc5[nH]4)n[nH]c3c2)c1
7 | 796 | 7.5 | 9.1 |  | 125 | 40.9 |  | 14 µM |  |  |  |  |  |  |  |  |  |  | CCc1cc(O)ccc1-c1ccc2c(C(=O)NC)n[nH]c2c1
8 | 0.8 | < 0.1 | 35 | 48 | 1.7 | 0.3 | 37 |  |  |  |  |  |  |  |  |  |  |  | CCc1cc(O)c(F)cc1-c1ccc2c(-c3nc4c([nH]3)CCN(C(=O)c3ccc(F)cc3)C4)n[nH]c2c1
9 | 20.1 | 2.1 | 18.6 | 56 | 2.9 | 6.4 | < 1.9 | 10 to 20 µM |  |  |  |  |  |  |  |  |  |  | CCc1cc(O)ccc1-c1ccc2c(-c3nc4c([nH]3)CN(C)CC4)n[nH]c2c1
10 | 57.5 | 1.8 | 30.4 | 75 | 31 | 15.9 | > 360 |  |  |  |  |  |  |  |  |  |  |  | CCc1cc(O)c(F)cc1-c1ccc2c(-c3nc4c([nH]3)CN(Cc3ccccc3)CC4)n[nH]c2c1
11 |  |  |  |  |  |  | 17 |  |  |  |  |  |  |  |  |  |  |  | CCc1cc(O)ccc1-c1ccc2c(-c3nc4c([nH]3)CCN(C(=O)c3cnc(N5CCCCC5)cn3)C4)n[nH]c2c1
12 |  |  |  |  |  |  |  |  |  | 3 | 5 |  |  |  |  |  |  |  | C[C@@H]1CCN(C(=O)CC#N)C[C@@H]1N(C)c1ncnc2[nH]ccc12
13 | > 10000 | 2760 | > 10000 |  | > 10000 | > 10000 |  |  |  |  |  |  |  |  |  |  |  |  | CCc1cc(O)ccc1-c1ccc2c(C(=O)N(C)C)n[nH]c2c1
14 | 392 | 26.8 | 250.3 |  | 293 | 79.6 |  |  |  |  |  |  |  |  |  |  |  |  | CC(C)c1cc(O)ccc1-c1ccc2c(-c3nc4ccccc4[nH]3)n[nH]c2c1
15 |  |  | 204.8 |  |  |  | 46 |  |  |  |  |  |  |  |  |  |  |  | CCc1c(-c2ccc3c(-c4nc5ccccc5[nH]4)n[nH]c3c2)ccc(O)c1F
16 | 816 | 60 | 277.8 |  | 418 | 58.8 |  | 0.5 µM | 4.5 |  |  |  |  |  |  |  |  |  | CCc1cc(O)ccc1-c1ccc2c(C(=O)Nc3ccc(C)nc3)n[nH]c2c1
17 | 9.1 | 0.4 | 10.5 | 35 | 8.3 | 2.2 | 49 |  | 6.5 |  |  | > 85 | 0.006 | Insoluble | Active | 1.9 |  |  | CCc1cc(O)ccc1-c1ccc2c(-c3nc4ccccc4[nH]3)n[nH]c2c1
18 | 4.6 | 0.9 | 10.4 |  | 0.8 | 0.8 |  | 4.1 µM |  |  |  |  |  |  |  |  |  |  | CCc1cc(O)ccc1-c1ccc2c(-c3ncc[nH]3)n[nH]c2c1
19 | 959 | 2.3 |  | 131 | 34.1 | 21.2 | > 200 | 20 µg/mL |  |  |  |  | 0.024 |  |  | 0.467 | inactive | 343 | C[C@@H]1CCN(C(=O)N2CC[C@@H](S(=O)(=O)c3cccc(O)c3)C2)C[C@@H]1N(C)c1ncnc2[nH]ccc12
20 | 1630 | 37.5 |  | 82 | 139 | 124 | < 3.5 |  |  |  |  |  |  |  |  |  | inactive | 27 | C[C@@H]1CCN(C(=O)N2CCCC2)C[C@@H]1N(C)c1ncnc2[nH]ccc12
